PAFAH1B2 inh = blocks human PAF acetylhydrolase 1b catalytic subunit 2; P68402; recombinant PAFAH1B2, FP-rhodamine activity probe, fluorescence polarization; inhibition, % at 3.39 µM; 340,000 tested, 1.2% active;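 active = inhibition above the mean of all tested compounds plus 3 SD, cut at about 24% in these data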;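 note: 0% = enzyme with DMSO and 100% = wells lacking PAFAH1B2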
Target sequence (P68402 whole entry, looked up): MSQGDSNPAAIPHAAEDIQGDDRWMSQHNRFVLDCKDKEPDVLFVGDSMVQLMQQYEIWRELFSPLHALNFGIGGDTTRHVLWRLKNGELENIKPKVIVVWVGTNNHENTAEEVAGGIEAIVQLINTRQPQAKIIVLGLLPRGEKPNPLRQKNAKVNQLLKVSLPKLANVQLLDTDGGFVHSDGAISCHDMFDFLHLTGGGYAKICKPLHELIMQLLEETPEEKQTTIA
PAFAH2 FP inh = PAFAH2 (human) inhibition; recombinant PAFAH2, FP-rhodamine activity probe, fluorescence polarization; inhibition, % at 3.39 µM; 340,000 tested, 0.99% active; Q99487;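 active = inhibition above the mean over all tested compounds plus 3 SD, cut at about 30% in these data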;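 note: inhibitors block probe labeling of enzyme so polarization drops; 0% = enzyme with DMSO and 100% = wells lacking PAFAH2 protein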
PAFAH1B3 inh = PAFAH1B3 (human) inhibition. inhibition, % at 3.39 µM. recombinant PAFAH1B3, FP-rhodamine probe, fluorescence polarization. Q15102. 340,000 tested, 0.28% active;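 active = inhibition above the screen-wide average of all tested compounds plus 3 SD, cut at about 25% in these data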;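 note: 0% = enzyme with DMSO only and 100% = wells lacking PAFAH1B3 protein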
IMP-1 inh = blocks Pseudomonas aeruginosa IMP-1 metallo-beta-lactamase | purified IMP-1, nitrocefin hydrolysis, epi-absorbance fluorescence | inhibition, % at 5.6 µM | 290,000 tested, 0.45% active | AID 1556;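 active = inhibition above the mean plus 3 SD of all compounds in the same screening run, cut at about 4.5% in these data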;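 note: 0% = IMP-1 with DMSO and 100% = DMSO wells lacking enzyme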
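System – purified recombinant IMP-1 beta-lactamase · Input – IMP-1 dispensed at 0.2 nM · Timing – 15 min preincubation plus 25 min reaction at 25 °C · Signal – Epi-absorbance fluorescence, 480 nm excitation, 530 nm emission · Measure – percent IMP-1 inhibition derived from blank-referenced optical density · Controls – Enzyme-plus-DMSO low control, enzyme-free DMSO high control · Replication – singlicate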
VIM-2 inhibitor = blocks Pseudomonas aeruginosa VIM-2 metallo-beta-lactamase; 290,000 tested, 0.89% active; purified VIM-2, nitrocefin hydrolysis, epi-absorbance fluorescence; inhibition, % at 5.6 µM; AID 1527;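 active = inhibition above the mean of all tested compounds plus 3 SD, cutoff set per screening run, cut at about 7.5% in these data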;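 note: red hydrolysis product quenches plate fluorescence so inhibitors raise well fluorescence; 0% = enzyme with DMSO and 100% = DMSO without enzyme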
pPAFAH FP inh = inhibitors of human plasma PAF acetylhydrolase (pPAFAH); recombinant pPAFAH, FP-rhodamine probe fluorescence polarization; AID 463082; 330,000 tested, 1.5% active; inhibition, % at 3.39 µM;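 active = inhibition above the mean inhibition across the screen plus 3 SD, cut at about 25% in these data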;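 note: inhibitors block binding of the rhodamine activity-based probe so polarization drops; 0% = enzyme with DMSO and 100% = wells lacking pPAFAH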
PAFAH1B3 conf FP = confirmation of human PAFAH1B3 inhibitors. shares compounds with PAFAH1B3 inh. recombinant PAFAH1B3, FP-Rh activity-based probe, fluorescence polarization. inhibition, % at 3.39 µM. 390 tested, 30% active;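 active = average inhibition over triplicate runs above the hit cutoff set in the earlier primary screen, cut at about 25% in these data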;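 note: 0% = enzyme with DMSO and 100% = wells lacking PAFAH1B3 protein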
The depositor's hits bear a star; nt = not tested or not shown. An excerpt weighted towards active compounds, which were near 3.6% of everything screened.

SMILES | PAFAH1B2 inh | PAFAH2 FP inh | PAFAH1B3 inh | IMP-1 inh | VIM-2 inhibitor | pPAFAH FP inh | PAFAH1B3 conf FP
COc1ccc(CC(=O)Nc2ccc(S(=O)(=O)Nc3cc(C)on3)cc2)cc1OC | 0.9 | 0.7 | -1.1 | -2.2 | -3.1 | 4.8 | nt
O=C(/C=C/NNC(=O)c1ccccc1)c1ccc([N+](=O)[O-])cc1 | 11.1 | -0.2 | 28.6* | -1.9 | -1.9 | 9.7 | 20.6
CCOc1ccc(-c2csc(/C(C#N)=C\c3ccc(O)c([N+](=O)[O-])c3)n2)cc1 | 14.4 | 18.9 | 34.6* | -0.6 | -3.8 | 21.2 | 22.3
CCCSc1nc2sc3c(c2c(=O)[nH]1)CCN(Cc1ccccc1)C3 | -0.2 | 10.4 | 6.8 | 0.8 | -2.7 | 13.8 | nt
COc1ccc(OCC(O)CN2CCC(CN3C(=O)c4cccc5cccc(c45)C3=O)CC2)cc1 (configuration not stated) | 5.5 | -2.4 | 4.0 | nt | nt | 3.4 | nt
O=C(O)c1cccc(NC2=C(n3nnc4ccccc43)C(=O)c3ccccc3C2=O)c1 | 4.8 | 2.7 | 29.3* | -2.7 | -0.3 | -0.6 | 17.1
CCOC(=O)CSc1nc2sc3c(c2c(=O)n1-c1ccccc1)CCN(C(C)C)C3 | 0.9 | 4.5 | 3.5 | -0.7 | -0.3 | 1.3 | nt
CC1=NN(c2ccccc2)C(=O)C1N=Nc1ccc(C)cc1 (configuration not stated) | nt | nt | nt | -0.7 | 2.9 | 1.4 | nt
COc1cc(OC)c(C(=O)Nc2ccc(S(=O)(=O)N3CCCCC3)cc2)cc1OC | 5.7 | 5.3 | 29.9* | nt | nt | 7.1 | 24.7
CCc1nc2ccc(C(=O)N3CCN(CC)CC3)cc2nc1CC | 18.4 | 28.3 | 27.7* | -2.4 | 0.0 | -1.1 | 8.3
CCOC(=O)c1sc(-c2cccc(C(F)(F)F)c2)nc1O | 3.5 | 3.3 | 7.6 | 2.0 | -1.6 | 8.2 | nt

Bioassay records: PubChem, The Scripps Research Institute Molecular Screening Center
